Article PMC4301737 (Journal of molecular biology, 2009)
Read-outs that look alike come from different tables or passages of the source.

Experiments:
[1] = target: sperm-whale myoglobin (SWMb); conditions: ref Springer et al.[23], cited from earlier work
[2] = system: BpeGReg; experiment: Ligand binding kinetics and affinity of BpeGReg; design: species or system Bordetella pertussis; conditions: 25°C, 100 mM NaPi, pH 7.5
Method in brief: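 His-tagged protein purified by Co2+-affinity, used at 2–5 µM. O2 kon by flash photolysis at 436 or 414 nm with 64–1024 µM O2. O2 koff by stopped-flow at 436 nm, oxy protein mixed with 1 mM dithionite. CO kon by photolysis at 419 nm with 30–480 µM CO. CO koff: 3.5 µM CO-bound protein (20 µM CO) displaced by 500 µM NO at 423 nm. NO kon by photolysis at 435 nm with 15–60 µM NO. Rates taken from linear kobs-versus-ligand plots over ≥4 concentrations.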

[3] = target: HemAT-Bs; conditions: ref Zhang et al.[22], cited from earlier work
[4] = system: BpeGReg; experiment: Enzymatic diguanylate cyclase assay; assay type: biochemical, Bordetella pertussis

Compound: [C-]#[O+] [CO, carbon-monoxide]
- Kd ([1]; read-out: CO Kd): 37 nM
- CO koff [1]: 0.019 s⁻¹
- CO koff [2]: 0.056 s⁻¹
- Kd ([3]; read-out: CO Kd): 200 nM
- CO koff [3]: 0.067 s⁻¹

Compound: O=O [O2, oxygen]
- Kd ([1]; read-out: O2 Kd): 880 nM
- O2 koff [1]: 15 s⁻¹
- O2 koff [2]: 4.5 s⁻¹
- Kd ([2]; read-out: O2 Kd): 640 nM
- drop in activity in the absence of O2 ([4]; 5 µM BpeGReg in air (Fe(II)O2) vs anaerobic (Fe(II)), 500 µM GTP, PDE-coupled): 13 fold
- rate of O2-bound BpeGReg relative to unliganded ferrous form ([4]; PDE-coupled assay): 10 times
- initial rate of c-di-GMP production by O2-bound BpeGReg ([4]; PDE-coupled assay, 500 µM GTP): 2.5 min⁻¹
- c-di-GMP production by liganded state of BpeGReg ([4]; compared to the unliganded, CO- and NO-bound forms, HPLC-MS and TLC): highest amount of c-di-GMP per mole of protein

Compound: Nc1nc2c(ncn2[C@@H]2O[C@@H]3COP(=O)(O)O[C@H]4[C@@H](O)[C@H](n5cnc6c(=O)[nH]c(N)nc65)O[C@@H]4COP(=O)(O)O[C@H]3[C@H]2O)c(=O)[nH]1 [c-di-GMP, bis-(3’–5’)-cyclic diguanosine monophosphate]
- effect on BpeGReg-catalyzed reaction ([4]; 20 µM c-di-GMP added at start, 1 µM oxy-BpeGReg, 500 µM GTP): strongly inhibited
